KCNQ1 block – inhibitors of human KCNQ1 potassium channel; AID 2642; CHO-K1 KCNQ1, FluxOR thallium flux fluorescence; stronger effect = higher value; 310,000 compounds, 1.3% hits; B-score at 10 µM;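 active = compounds whose thallium flux B-score, printed positive for inhibition, exceeds three library SD while starting fluorescence stays within three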;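 note: channel opened by potassium depolarization with thallium stimulus after 20 min compound exposure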
KCNQ1 pot – potentiators or activators of human KCNQ1 potassium channel | P51787 | AID 2648 | CHO-K1 KCNQ1, thallium flux FluxOR fluorescence; stronger effect = higher value | B-score at 10 µM | 310,000 compounds, 0.35% hits;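 active = fluorescence ratio B-score, a plate-corrected score, at least three library SD, with initial intensity B-score within 5 SD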
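System: Stable KCNQ1 CHO-K1 line | Incubation: 90 min dye loading and 20 min compound exposure, both at room temperature | Measure: Ratio B score | Medium: Assay buffer for compound exposure, DMSO matched across wells | Compound dosing: Single-concentration screen | Probe or stimulus: K+/Tl+ depolarizing stimulus | Measured by: Kinetic FluxOR fluorescence, 10 s baseline plus 110 s post-stimulus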
KCNK3 inh – human KCNK3 channel inhibition, primary screen. O14649. 340,000 compounds, 0.84% hits. B-score at 10 µM. CHO-KCNK3 thallium flux, FluxOR fluorescence; stronger effect = lower value;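 active = B-score under library mean minus 4 SD, starting fluorescence ratio at most library mean plus 5 SD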;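 note: more negative B-score means stronger inhibition of thallium flux through KCNK3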
Target sequence (O14649 whole entry, looked up): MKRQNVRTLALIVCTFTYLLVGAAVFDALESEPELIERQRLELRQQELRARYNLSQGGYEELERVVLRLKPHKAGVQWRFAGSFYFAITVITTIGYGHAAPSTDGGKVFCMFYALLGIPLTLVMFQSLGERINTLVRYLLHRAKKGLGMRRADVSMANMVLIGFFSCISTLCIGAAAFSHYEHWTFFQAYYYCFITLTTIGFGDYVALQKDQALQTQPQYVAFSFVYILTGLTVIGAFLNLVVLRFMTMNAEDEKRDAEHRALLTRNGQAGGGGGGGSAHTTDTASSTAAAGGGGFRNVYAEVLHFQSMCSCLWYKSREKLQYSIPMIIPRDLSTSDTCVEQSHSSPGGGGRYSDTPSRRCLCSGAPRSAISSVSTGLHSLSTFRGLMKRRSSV
KCNK9 inh – human KCNK9 channel inhibition; 310,000 compounds, 1.2% hits; HEK293 KCNK9, FluxOR thallium flux fluorescence; stronger effect = lower value; AID 488922; B-score at 10 µM;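 active = ratio B-score over 3 SD below the library mean, with starting fluorescence within 5 SD of its mean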;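 note: negative B-score means less thallium flux so channel inhibition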
hERG rescue – hERG (human) protection from proarrhythmic block; activation (rescue from dofetilide block), less the hit threshold, % at 10 µM; AID 1511; CHO-hERG, FluxOR thallium flux, dofetilide IC70 present; 310,000 compounds, 0.51% hits;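 active = activation above the mean of controls blocked by dofetilide plus 5 SD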;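 note: thallium influx through hERG after potassium depolarization seen as dye fluorescence rise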
Kir21 block – blocks the mouse Kir2.1 inward-rectifier potassium channel. HEK293-Kir2.1, FluxOR thallium flux fluorescence; stronger effect = lower value. 310,000 compounds, 0.85% hits. B-score at 10 µM. AID 1672. P35561;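 active = fluorescence ratio B-score at or below minus 3 SD of library scores, with starting-brightness B-score within 2 SD, cut at about -4.2 in these data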;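 note: channel flux triggered by added potassium and thallium sulfate stimulus; B-score of peak minus minimum fluorescence over baseline after thallium stimulus; more negative B-score means stronger Kir2.1 block with less thallium influx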
Numbers without * were called inactive. In the library only some 3.8% were active in any assay of this set; here they are far more common.

`Cc1ccc(C(=O)OCC(=O)NNC(=O)c2ccc([N+](=O)[O-])cc2)o1` gave KCNQ1 block inactive, KCNQ1 pot inactive, KCNK3 inh inactive, KCNK9 inh inactive, hERG rescue -7 and Kir21 block 1.1.
Cc1ccc(NS(=O)(=O)c2ccc3c(c2)CC(=O)N3)cc1F was read as KCNK3 inh inactive.
For CCOC(=O)c1c(NC(=O)CSc2nnc(-c3ccc(C)cc3)o2)sc(C(C)=O)c1C the results were KCNK3 inh -10*.
Screening COc1ccc(-c2csc(=Nc3c(C)n(C)n(-c4ccccc4)c3=O)n2C(C)(C)C)cc1 returned KCNQ1 block inactive, KCNQ1 pot inactive, KCNK3 inh inactive, KCNK9 inh inactive, hERG rescue 5.1* and Kir21 block -0.84.
CC(=O)OCC(=O)[C@@]1(OC(C)=O)[C@@H](C)C[C@H]2[C@@H]3C[C@H](F)C4=CC(=O)C=C[C@]4(C)[C@@]3(F)[C@@H](O)C[C@@]21C was read as KCNQ1 block inactive, KCNQ1 pot 29*, KCNK3 inh inactive, KCNK9 inh inactive, hERG rescue -11 and Kir21 block -0.94.
COC(=O)[C@]1(Cc2ccccc2)N[C@H](c2ccc(-c3ccc4c(c3)OCO4)cc2)[C@@H]2C(=O)N(C)C(=O)[C@@H]21 was read as KCNQ1 block inactive, KCNQ1 pot inactive, KCNK3 inh inactive, KCNK9 inh inactive, hERG rescue -7 and Kir21 block -0.25.
For CCn1c(=S)[nH]c2scc(-c3cccs3)c2c1=O the results were KCNQ1 block inactive, KCNQ1 pot 112*, KCNK3 inh inactive, KCNK9 inh inactive, hERG rescue 100* and Kir21 block 0.07.
Screening C=CCNC(=O)C(=O)c1cccn1-c1ccsc1C(=O)OC returned KCNQ1 block inactive, KCNQ1 pot inactive, KCNK3 inh inactive, KCNK9 inh inactive, hERG rescue -11 and Kir21 block -0.13.
`O=C(/C=C/c1ccc(O)cc1)c1ccccc1` gave KCNQ1 block inactive, KCNQ1 pot inactive, KCNK3 inh inactive, KCNK9 inh inactive, hERG rescue -18 and Kir21 block 0.83.
Screening Cn1ncc([N+](=O)[O-])c1C(=O)Nc1ccc(-c2nc3ccccc3o2)cc1 returned KCNQ1 block inactive, KCNQ1 pot inactive, KCNK3 inh inactive, KCNK9 inh inactive, hERG rescue -9 and Kir21 block 0.94.
For CCC(Sc1nc(C)cc(C)n1)C(=O)Nc1nccs1 (configuration not stated) the results were KCNQ1 block inactive, KCNQ1 pot inactive, KCNK3 inh inactive, KCNK9 inh inactive, hERG rescue -7 and Kir21 block -1.6.
Screening COc1ccc(CCNC(=O)CCSc2nc(-c3ccco3)cc(C(F)(F)F)n2)cc1OC returned KCNQ1 block inactive, KCNQ1 pot inactive, KCNK3 inh inactive, KCNK9 inh inactive, hERG rescue -4 and Kir21 block -4.4*.
For O=S(=O)(Nc1ccc(O)c2ccccc12)c1ccc(Br)cc1 the results were KCNQ1 block inactive, KCNQ1 pot inactive, KCNK9 inh inactive, hERG rescue 30* and Kir21 block 0.01.
Screening CCc1ccc(-c2cc(C)no2)cc1S(=O)(=O)NCCc1ccc(OC)c(OC)c1 returned KCNQ1 block inactive, KCNQ1 pot inactive, KCNK3 inh inactive, KCNK9 inh inactive, hERG rescue -14 and Kir21 block -4.4*.
COc1cc(CNCc2cccs2)ccc1OCc1cccs1 was read as KCNQ1 block inactive, KCNQ1 pot inactive, KCNK3 inh inactive, KCNK9 inh inactive, hERG rescue -3 and Kir21 block -5*.
Screening COCCNC(=O)CSc1nnc(-c2ccccc2F)n1Cc1ccccc1 returned KCNQ1 block inactive, KCNQ1 pot inactive, KCNK3 inh inactive, KCNK9 inh inactive, hERG rescue -4 and Kir21 block 0.86.
CCc1ccc(NC(=O)C(C)OC(=O)Cc2cc(OC)c(OC)c(OC)c2)cc1 (configuration not stated) was read as KCNK3 inh -11*.
For CC(=O)c1ccc(N=Nc2c(C)[nH]n(-c3ccccc3)c2=O)cc1 the results were KCNQ1 block 6*, KCNQ1 pot inactive, KCNK3 inh inactive, KCNK9 inh inactive, hERG rescue -8 and Kir21 block -2.9.
Cn1c(-c2ccc3c(c2)OCO3)cnc1NCc1ccc(Cl)cc1 was read as KCNQ1 block 11*, KCNQ1 pot inactive, KCNK3 inh inactive, KCNK9 inh inactive, hERG rescue -16 and Kir21 block -11*.
CCCNC(=O)Cn1c(=O)/c(=C/c2ccc(-c3ccc([N+](=O)[O-])cc3)o2)s/c1=C\C(=O)C(C)(C)C was read as KCNK3 inh inactive.
`CCOC(=O)c1c(CSc2ccc(C)cc2)n(C)c2cc(Br)c(O)c(CN(C)C)c12` gave KCNQ1 block inactive, KCNQ1 pot inactive, KCNK3 inh inactive, KCNK9 inh inactive, hERG rescue -28 and Kir21 block -1.6.
Screening COc1ccccc1C(C)NS(=O)(=O)c1cccs1 (configuration not stated) returned KCNQ1 block inactive, KCNQ1 pot inactive, KCNK9 inh inactive, hERG rescue -4 and Kir21 block -4.5*.
For CCCC1C2C(=O)N(c3ccccc3OCC)C(=O)C2ON1c1ccccc1 (configuration not stated) the results were KCNQ1 block inactive, KCNQ1 pot inactive, KCNK3 inh inactive, KCNK9 inh inactive, hERG rescue -12 and Kir21 block 1.8.
`CCOC(=O)C1=C(CSc2nc3c(cc2C#N)CCC3)OC(N)=C(C#N)C1c1ccccc1` (configuration not stated) gave KCNQ1 block inactive, KCNQ1 pot inactive, KCNK3 inh inactive, KCNK9 inh -6.7*, hERG rescue -9 and Kir21 block 0.12.
Screening COc1ccc(C(=O)Nc2ccccc2)cc1NC(=O)c1cccs1 returned KCNQ1 block inactive, KCNQ1 pot inactive, KCNK3 inh inactive, KCNK9 inh inactive, hERG rescue -7 and Kir21 block 2.1.
CCN(CC)c1ccc(/C=C(\C#N)c2ccccn2)cc1 was read as KCNQ1 block 6*, KCNQ1 pot inactive, KCNK3 inh -11*, KCNK9 inh inactive, hERG rescue -18 and Kir21 block -3.6.
CC(=O)Nc1ccc(N/C=C/C(=O)c2ccc(C)o2)cc1 was read as KCNQ1 block inactive, KCNQ1 pot inactive, KCNK3 inh inactive, KCNK9 inh inactive, hERG rescue -5 and Kir21 block -0.76.
Screening O=C(Nc1nc(-c2cc(F)ccc2F)cs1)C1=NN(c2ccccc2)C(=O)CC1 returned KCNQ1 block inactive, KCNQ1 pot inactive, KCNK3 inh inactive, KCNK9 inh inactive, hERG rescue -12 and Kir21 block -0.34.

Screening data (PubChem)
